This is an account of results in ChEMBL document CHEMBL5661979, “Pharmacological inhibition of BMK1 suppresses tumor growth through promyelocytic leukemia protein” (Cancer Cell, 2010).

Active and inactive are the calls of the source. The rule behind the calls is not given here. Some results are limits rather than exact numbers.

Series [1] deals with T1, Serine/threonine-protein kinase Sgk3 (Homo sapiens) (UniProt Q96BR1).
T1 sequence (whole entry): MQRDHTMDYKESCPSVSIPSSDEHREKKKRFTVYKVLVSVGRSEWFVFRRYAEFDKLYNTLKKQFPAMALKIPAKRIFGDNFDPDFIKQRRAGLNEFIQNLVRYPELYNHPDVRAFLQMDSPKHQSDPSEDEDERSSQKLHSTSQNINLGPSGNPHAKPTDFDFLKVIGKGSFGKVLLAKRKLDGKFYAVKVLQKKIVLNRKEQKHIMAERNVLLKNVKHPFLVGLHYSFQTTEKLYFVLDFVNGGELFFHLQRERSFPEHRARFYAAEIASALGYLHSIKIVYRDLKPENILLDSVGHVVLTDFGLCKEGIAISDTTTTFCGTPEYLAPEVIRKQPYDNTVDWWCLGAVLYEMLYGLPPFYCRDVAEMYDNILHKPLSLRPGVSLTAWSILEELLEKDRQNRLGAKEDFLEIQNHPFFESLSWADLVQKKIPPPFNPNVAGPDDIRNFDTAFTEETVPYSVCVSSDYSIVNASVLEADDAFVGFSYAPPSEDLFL
Put plainly: Inhibition of SGK3 in human HeLa cells lysate at 2 uM pre incubated for 15 mins followed by ATP acyl phosphate probe addition and measured after 10 mins by LC-MS/MS analysis relative to control. The format is subcellular. Particulars: time 25.0 min.

Series [2] is described as follows: Inhibition of HGK/MINK/TNIK in human HeLa cells lysate pre incubated for 15 mins followed by ADP acyl phosphate probe addition and measured after 10 mins by LC-MS/MS analysis. Type of series: subcellular.
For series [3], the target named is T2, Serine/threonine-protein kinase D3 (Homo sapiens) (UniProt O94806).
T2 sequence (whole entry): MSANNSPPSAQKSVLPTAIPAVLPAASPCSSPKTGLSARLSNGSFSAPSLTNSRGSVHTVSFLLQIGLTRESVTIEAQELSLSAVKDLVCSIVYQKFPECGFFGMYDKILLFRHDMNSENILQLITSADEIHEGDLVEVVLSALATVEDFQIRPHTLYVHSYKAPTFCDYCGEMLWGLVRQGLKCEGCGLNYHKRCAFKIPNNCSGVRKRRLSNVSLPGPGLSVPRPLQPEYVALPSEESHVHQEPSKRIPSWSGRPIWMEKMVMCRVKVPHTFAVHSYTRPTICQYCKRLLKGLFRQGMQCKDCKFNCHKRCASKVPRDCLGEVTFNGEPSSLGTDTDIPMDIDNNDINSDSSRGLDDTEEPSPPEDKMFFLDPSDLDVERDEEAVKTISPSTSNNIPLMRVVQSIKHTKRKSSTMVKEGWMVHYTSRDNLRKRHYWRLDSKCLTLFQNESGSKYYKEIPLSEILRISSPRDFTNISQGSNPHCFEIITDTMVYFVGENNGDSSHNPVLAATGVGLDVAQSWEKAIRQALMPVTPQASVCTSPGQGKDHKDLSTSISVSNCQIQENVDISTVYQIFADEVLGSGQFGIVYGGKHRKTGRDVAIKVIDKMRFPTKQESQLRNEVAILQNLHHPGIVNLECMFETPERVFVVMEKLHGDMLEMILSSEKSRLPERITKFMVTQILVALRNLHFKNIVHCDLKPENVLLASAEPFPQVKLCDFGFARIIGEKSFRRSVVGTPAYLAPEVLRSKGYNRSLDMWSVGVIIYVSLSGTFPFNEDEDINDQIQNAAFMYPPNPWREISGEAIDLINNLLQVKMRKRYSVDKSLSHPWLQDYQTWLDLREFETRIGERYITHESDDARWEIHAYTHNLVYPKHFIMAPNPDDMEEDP
Put plainly: Inhibition of PKD3 in human HeLa cells lysate at 50 uM pre incubated for 15 mins followed by ADP acyl phosphate probe addition and measured after 10 mins by LC-MS/MS analysis relative to control. Type of series: subcellular. Particulars: time 25.0 min.

The test system of another series is Lewis lung carcinoma. Put plainly: Antitumor activity against mouse LL2 cells allografted in C57Bl/6 mouse assessed as reduction tumor growth at 50 mg/kg, ip administered on day 10 post implantation measured after 17 days. Type of series: functional, organism-based. Particulars: time 7.0 day. In short, it runs like this:
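LL/2 cells (1×10^6, in DMEM) were injected s.c. into the right flank of 6-week-old C57Bl/6 mice on day 0. Dosing was 50 mg/kg i.p. twice daily, starting on day 1, 7 or 10 and continuing to day 17; controls received carrier. 6 mice per treated group. Tumors were measured every 2–3 days.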

The target in series [4] is Ribosomal protein S6 kinase alpha-3 (Homo sapiens, UniProt P51812). As to the kind of experiment: Inhibition of RSK2 domain 1 active form in human HeLa cells lysate at 2 uM pre incubated for 15 mins followed by ATP acyl phosphate probe addition and measured after 10 mins by LC-MS/MS analysis relative to control. Type of series: subcellular. The following applies: time 25.0 min.
Sequence of Ribosomal protein S6 kinase alpha-3 (P51812 whole entry, the tested form may be a part): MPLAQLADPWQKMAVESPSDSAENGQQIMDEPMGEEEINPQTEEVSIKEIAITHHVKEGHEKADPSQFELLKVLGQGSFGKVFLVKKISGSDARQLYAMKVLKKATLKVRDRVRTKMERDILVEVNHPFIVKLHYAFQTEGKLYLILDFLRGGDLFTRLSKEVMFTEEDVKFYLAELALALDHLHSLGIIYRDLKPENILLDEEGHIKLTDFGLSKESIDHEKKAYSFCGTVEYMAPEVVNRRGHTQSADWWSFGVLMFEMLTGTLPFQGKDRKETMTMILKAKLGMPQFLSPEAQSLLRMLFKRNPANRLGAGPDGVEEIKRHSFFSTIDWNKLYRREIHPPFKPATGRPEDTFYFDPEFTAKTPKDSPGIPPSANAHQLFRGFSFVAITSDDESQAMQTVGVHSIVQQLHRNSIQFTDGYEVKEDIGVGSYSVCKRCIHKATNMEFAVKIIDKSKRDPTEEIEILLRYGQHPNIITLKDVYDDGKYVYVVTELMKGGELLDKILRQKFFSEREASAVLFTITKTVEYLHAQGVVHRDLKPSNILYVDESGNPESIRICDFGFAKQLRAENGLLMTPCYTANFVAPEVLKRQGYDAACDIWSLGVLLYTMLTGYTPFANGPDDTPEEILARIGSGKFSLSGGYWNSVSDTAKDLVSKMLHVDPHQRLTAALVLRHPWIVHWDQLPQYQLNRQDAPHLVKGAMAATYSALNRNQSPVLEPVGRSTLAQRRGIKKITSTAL

Series [5] is described as follows: Plasma concentration in C57Bl/6 mouse at 50 mg/kg, ip administered for 13 day and measured 8 hr post last dose by LC-MS/MS analysis. Type of series: ADME, organism-based.
Series [6] addresses Dual specificity mitogen-activated protein kinase kinase; MEK1/2 (Homo sapiens, UniProt P36507+Q02750). As to the kind of experiment: Inhibition of MAP2K1/MAP2K2 in human HeLa cells lysate at 2 uM pre incubated for 15 mins followed by ATP acyl phosphate probe addition and measured after 10 mins by LC-MS/MS analysis relative to control. The format is subcellular. The following applies: time 25.0 min.

The target of series [7] is Serine/threonine-protein kinase 4 (Homo sapiens, UniProt Q13043). Put plainly: Inhibition of MST1 in human HeLa cells lysate pre incubated for 15 mins followed by ADP acyl phosphate probe addition and measured after 10 mins by LC-MS/MS analysis. The format is subcellular.
Sequence of Serine/threonine-protein kinase 4 (Q13043 whole entry): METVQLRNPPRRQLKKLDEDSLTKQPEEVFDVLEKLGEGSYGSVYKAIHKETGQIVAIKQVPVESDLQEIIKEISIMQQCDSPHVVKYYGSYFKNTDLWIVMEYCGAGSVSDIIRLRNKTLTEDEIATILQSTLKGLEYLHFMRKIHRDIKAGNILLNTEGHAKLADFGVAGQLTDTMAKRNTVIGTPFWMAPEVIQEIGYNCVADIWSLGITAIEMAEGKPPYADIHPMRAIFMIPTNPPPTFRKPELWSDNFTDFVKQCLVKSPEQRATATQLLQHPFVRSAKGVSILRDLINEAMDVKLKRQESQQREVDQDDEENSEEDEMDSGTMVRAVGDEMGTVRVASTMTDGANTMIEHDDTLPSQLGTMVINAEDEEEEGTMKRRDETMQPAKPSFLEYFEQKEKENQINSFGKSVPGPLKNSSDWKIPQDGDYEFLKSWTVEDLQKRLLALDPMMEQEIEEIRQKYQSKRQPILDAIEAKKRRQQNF
Series [8] deals with Serine/threonine-protein kinase Chk1 (Homo sapiens, UniProt O14757). As to the kind of experiment: Inhibition of CHK1 in human HeLa cells lysate pre incubated for 15 mins followed by ATP acyl phosphate probe addition and measured after 10 mins by LC-MS/MS analysis. The format is subcellular.
Sequence of Serine/threonine-protein kinase Chk1 (O14757 whole entry): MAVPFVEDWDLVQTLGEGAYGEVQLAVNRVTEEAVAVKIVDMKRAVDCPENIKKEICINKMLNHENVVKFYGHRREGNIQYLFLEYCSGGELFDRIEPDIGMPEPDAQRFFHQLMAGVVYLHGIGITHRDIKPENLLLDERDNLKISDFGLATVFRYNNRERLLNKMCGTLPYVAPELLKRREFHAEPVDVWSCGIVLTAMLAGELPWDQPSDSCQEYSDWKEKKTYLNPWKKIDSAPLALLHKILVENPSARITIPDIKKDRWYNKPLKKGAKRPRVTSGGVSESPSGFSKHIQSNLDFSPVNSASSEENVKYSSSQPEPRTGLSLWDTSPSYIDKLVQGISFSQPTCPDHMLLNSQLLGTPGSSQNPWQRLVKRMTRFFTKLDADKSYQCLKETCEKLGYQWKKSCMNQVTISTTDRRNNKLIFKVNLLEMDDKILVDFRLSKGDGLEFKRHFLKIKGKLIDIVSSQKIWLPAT
The target in series [9] is Tyrosine-protein kinase CSK (Homo sapiens, UniProt P41240). As to the kind of experiment: Inhibition of CSK in human HeLa cells lysate pre incubated for 15 mins followed by ATP acyl phosphate probe addition and measured after 10 mins by LC-MS/MS analysis. The format is subcellular.
Sequence of Tyrosine-protein kinase CSK (P41240 whole entry, canonical isoform): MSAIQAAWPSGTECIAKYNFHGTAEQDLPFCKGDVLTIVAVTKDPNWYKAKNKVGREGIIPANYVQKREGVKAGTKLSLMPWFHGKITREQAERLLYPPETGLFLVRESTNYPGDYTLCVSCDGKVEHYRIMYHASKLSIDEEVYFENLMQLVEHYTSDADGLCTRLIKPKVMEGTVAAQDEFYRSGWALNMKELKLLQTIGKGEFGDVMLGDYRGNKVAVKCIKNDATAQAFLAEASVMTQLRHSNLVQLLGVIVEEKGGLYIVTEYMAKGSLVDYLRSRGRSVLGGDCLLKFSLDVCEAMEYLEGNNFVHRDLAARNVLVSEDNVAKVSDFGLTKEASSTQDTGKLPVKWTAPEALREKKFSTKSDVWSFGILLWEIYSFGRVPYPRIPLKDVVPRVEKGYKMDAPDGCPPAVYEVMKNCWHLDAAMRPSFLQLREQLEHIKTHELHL
Series [10] concerns the target Casein kinase I isoform alpha (Homo sapiens, UniProt P48729). As to the kind of experiment: Inhibition of CK1alpha in human HeLa cells lysate at 50 uM pre incubated for 15 mins followed by ATP acyl phosphate probe addition and measured after 10 mins by LC-MS/MS analysis relative to control. The format is subcellular. Particulars: time 25.0 min.
Series [11] deals with Dual specificity protein kinase TTK (Homo sapiens) (UniProt P33981). Put plainly: Inhibition of TTK (unknown origin) assessed as remaining activity at 10 uM by ATP-competition binding assay relative to control.
Sequence of Dual specificity protein kinase TTK (Homo sapiens) (P33981 whole entry): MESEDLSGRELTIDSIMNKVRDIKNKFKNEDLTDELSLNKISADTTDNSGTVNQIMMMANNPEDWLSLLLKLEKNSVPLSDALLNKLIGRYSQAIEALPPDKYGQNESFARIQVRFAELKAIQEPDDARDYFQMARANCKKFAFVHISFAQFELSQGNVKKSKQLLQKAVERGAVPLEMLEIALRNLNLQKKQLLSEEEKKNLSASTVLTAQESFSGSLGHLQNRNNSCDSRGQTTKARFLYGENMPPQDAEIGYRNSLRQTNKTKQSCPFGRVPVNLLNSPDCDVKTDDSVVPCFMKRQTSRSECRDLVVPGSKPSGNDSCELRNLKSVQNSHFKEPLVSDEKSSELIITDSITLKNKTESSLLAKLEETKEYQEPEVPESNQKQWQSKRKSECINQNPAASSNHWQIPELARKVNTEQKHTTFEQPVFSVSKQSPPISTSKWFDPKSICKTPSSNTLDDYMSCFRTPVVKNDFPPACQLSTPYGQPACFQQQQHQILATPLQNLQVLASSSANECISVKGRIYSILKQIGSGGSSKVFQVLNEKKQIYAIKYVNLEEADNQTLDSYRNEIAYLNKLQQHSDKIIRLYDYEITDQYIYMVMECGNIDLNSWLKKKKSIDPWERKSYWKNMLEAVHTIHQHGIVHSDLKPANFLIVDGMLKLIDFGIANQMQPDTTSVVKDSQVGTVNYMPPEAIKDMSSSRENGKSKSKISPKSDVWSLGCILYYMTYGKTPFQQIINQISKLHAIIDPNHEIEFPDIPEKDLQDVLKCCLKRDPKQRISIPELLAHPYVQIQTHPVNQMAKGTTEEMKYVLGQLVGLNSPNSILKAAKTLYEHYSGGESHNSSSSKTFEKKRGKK
In series [12] the target is Serine/threonine-protein kinase 38 (Homo sapiens, UniProt Q15208). Put plainly: Inhibition of NDR1 in human HeLa cells lysate at 50 uM pre incubated for 15 mins followed by ATP acyl phosphate probe addition and measured after 10 mins by LC-MS/MS analysis relative to control. The format is subcellular. The following applies: time 25.0 min.
Sequence of Serine/threonine-protein kinase 38 (Q15208 2-465 limits assumed): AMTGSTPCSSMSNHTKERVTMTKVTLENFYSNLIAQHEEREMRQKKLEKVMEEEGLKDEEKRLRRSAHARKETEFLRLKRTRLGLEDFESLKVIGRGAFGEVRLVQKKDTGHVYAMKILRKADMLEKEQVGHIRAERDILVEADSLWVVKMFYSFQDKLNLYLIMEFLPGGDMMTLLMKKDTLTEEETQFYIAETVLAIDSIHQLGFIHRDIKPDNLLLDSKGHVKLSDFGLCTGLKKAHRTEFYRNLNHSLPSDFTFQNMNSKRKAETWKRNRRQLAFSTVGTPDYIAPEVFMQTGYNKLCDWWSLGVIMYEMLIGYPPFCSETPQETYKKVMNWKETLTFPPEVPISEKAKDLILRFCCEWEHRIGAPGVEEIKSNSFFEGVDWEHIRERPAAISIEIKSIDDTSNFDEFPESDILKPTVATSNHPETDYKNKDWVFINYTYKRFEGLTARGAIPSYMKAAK
The nature of series [13]: Clearance in Sprague-Dawley rat at 2 mg/kg, po measured up to 8 hrs by LC-MS/MS analysis. The format is ADME, organism-based. Particulars: in vivo. In short, it runs like this: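 Sprague-Dawley rats given one intravenous dose or one oral dose of 2 mg/kg. Plasma drug concentrations were followed over time, with samples taken out to 8 hr after dosing. PK parameters (clearance, volume of distribution, half-life, oral bioavailability, Cmax) were calculated from these concentration–time data.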

Sequence of Dual specificity mitogen-activated protein kinase kinase; MEK1/2 (P36507 whole entry, looked up): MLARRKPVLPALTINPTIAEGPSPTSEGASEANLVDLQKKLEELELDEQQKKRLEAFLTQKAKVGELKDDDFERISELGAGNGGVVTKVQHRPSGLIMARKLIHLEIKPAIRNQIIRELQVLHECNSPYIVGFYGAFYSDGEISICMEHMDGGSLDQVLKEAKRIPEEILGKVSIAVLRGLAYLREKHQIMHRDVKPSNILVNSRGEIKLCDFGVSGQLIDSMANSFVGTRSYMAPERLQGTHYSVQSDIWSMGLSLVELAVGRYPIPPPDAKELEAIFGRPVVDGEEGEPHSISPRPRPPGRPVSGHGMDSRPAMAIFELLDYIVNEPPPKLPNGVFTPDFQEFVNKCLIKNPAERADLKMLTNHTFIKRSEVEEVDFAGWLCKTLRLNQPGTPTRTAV
Sequence of Dual specificity mitogen-activated protein kinase kinase; MEK1/2 (Q02750 whole entry, looked up): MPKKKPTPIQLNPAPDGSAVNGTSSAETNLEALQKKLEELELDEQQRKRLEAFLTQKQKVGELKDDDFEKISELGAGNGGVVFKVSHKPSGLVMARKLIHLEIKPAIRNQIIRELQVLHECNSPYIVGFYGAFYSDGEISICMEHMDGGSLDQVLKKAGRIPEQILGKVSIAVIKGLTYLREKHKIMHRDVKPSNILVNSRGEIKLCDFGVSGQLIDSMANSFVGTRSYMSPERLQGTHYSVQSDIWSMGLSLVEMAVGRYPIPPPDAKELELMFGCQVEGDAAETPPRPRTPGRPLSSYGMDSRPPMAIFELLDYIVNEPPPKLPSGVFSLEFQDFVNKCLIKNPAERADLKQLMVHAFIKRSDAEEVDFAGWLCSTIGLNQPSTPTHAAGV
Sequence of Casein kinase I isoform alpha (P48729 2-337 limits assumed): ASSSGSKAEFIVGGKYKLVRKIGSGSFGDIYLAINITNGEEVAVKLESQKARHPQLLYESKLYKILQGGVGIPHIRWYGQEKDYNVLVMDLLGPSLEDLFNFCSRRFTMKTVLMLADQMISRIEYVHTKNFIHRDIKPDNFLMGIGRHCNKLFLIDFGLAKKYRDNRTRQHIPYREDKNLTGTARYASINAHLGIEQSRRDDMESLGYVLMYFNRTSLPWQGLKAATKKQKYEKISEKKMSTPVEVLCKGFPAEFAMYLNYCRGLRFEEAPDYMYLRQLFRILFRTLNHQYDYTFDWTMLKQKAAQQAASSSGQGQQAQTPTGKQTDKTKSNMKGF

Regarding `CCOc1cc(N2CCC(O)CC2)ccc1Nc1ncc2c(n1)N(C)c1ccccc1C(=O)N2C`, the inhibition was 15.9% in series [1]; -0.5% in series [3]; 8.2% in series [4]; 0.6% in series [6]; 0.1% in series [10]; 5.3% in [12]. Besides, the IC50 in series [2], in [7], in series [8] and in series [9] was > 50 µM throughout. Moreover, in the series with Lewis lung carcinoma, the result was Active. The molecule also gave a concentration at 312 h in series [5] of 11.1 µM. In series [11], the Activity came out at 19%. Besides, the CL/F in series [13] is 26 mL/min/kg.
